Assay results from ChEMBL document CHEMBL3244387, “Isolation, characterization, and properties of a labile hydrolysis product of the antitumor nucleoside, 5-azacytidine” (J Med Chem, 1978).

Legend:
Mus musculus [1] = assay: Toxicity in mouse L1210 cells allografted CDF1 mouse assessed as change in body weight between day 1 and day 5 at 5 mg/kg, ip dosed on days 1 and 5; format: organism-based; set-up: dose 5 mg/kg, route intraperitoneal; conditions: in vivo
Summary of the method: (§1)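 Female CDF1 mice, 11-12 weeks old, were given 0.1 mL L1210 suspension ip (1.43×10^6 cells/mL) on day 0. Drug was purified by preparative HPLC, dissolved in sterile 0.85% saline and given ip within 15 min, on days 1, 5 and 9. Ten mice per dose, with ten untreated controls. Weights on days 1, 5 and 9. Value is the mean body-weight change of treated minus control, in grams.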

Mus musculus [2] = assay: Toxicity in mouse L1210 cells allografted CDF1 mouse assessed as change in body weight between day 1 and day 9 at 5 mg/kg, ip dosed on days 1, 5 and 9; format: organism-based; set-up: dose 5 mg/kg, route intraperitoneal; conditions: in vivo; summary of the method: as §1
Mus musculus [3] = assay: Toxicity in mouse L1210 cells allografted CDF1 mouse assessed as change in body weight between day 1 and day 5 at 40 mg/kg, ip dosed on days 1 and 5; format: organism-based; set-up: dose 40 mg/kg, route intraperitoneal; conditions: in vivo; summary of the method: as §1
L1210 [4] = assay: Antitumor activity against mouse L1210 cells allografted in CDF1 mouse assessed as increase in life span at 40 mg/kg, ip relative to control; format: functional; conditions: route intraperitoneal
Summary of the method: (§2)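 Female CDF1 mice, 11-12 weeks old, inoculated ip on day 0 with 0.1 mL L1210 suspension (1.43×10^6 cells/mL). Drug purified by preparative HPLC, dissolved in sterile 0.85% saline, injected ip within 15 min on days 1, 5 and 9. Ten mice per dose; ten untreated controls. Read-out: % increase in mean life span over controls; ≥25% counted as active; test run in duplicate.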

Mus musculus [5] = assay: Toxicity in mouse L1210 cells allografted CDF1 mouse assessed as change in body weight between day 1 and day 5 at 2.5 mg/kg, ip dosed on days 1 and 5; format: organism-based; set-up: dose 2.5 mg/kg, route intraperitoneal; conditions: in vivo; summary of the method: as §1
Mus musculus [6] = assay: Toxicity in mouse L1210 cells allografted CDF1 mouse assessed as change in body weight between day 1 and day 9 at 10 mg/kg, ip dosed on days 1, 5 and 9; format: organism-based; set-up: dose 10 mg/kg, route intraperitoneal; conditions: in vivo; summary of the method: as §1
Mus musculus [7] = assay: Toxicity in mouse L1210 cells allografted CDF1 mouse assessed as change in body weight between day 1 and day 5 at 20 mg/kg, ip dosed on days 1 and 5; format: organism-based; set-up: dose 20 mg/kg, route intraperitoneal; conditions: in vivo; summary of the method: as §1
L1210 [8] = assay: Antitumor activity against mouse L1210 cells allografted in CDF1 mouse assessed as increase in life span at 20 mg/kg, ip relative to control; format: functional; conditions: route intraperitoneal; summary of the method: as §2
Mus musculus [9] = assay: Toxicity in mouse L1210 cells allografted CDF1 mouse assessed as change in body weight between day 1 and day 9 at 40 mg/kg, ip dosed on days 1, 5 and 9; format: organism-based; set-up: dose 40 mg/kg, route intraperitoneal; conditions: in vivo; summary of the method: as §1
Mus musculus [10] = assay: Toxicity in mouse L1210 cells allografted CDF1 mouse assessed as mortality at 2.5 to 40 mg/kg, ip; format: organism-based; set-up: dose 2.5-40 mg/kg, route intraperitoneal; conditions: in vivo
Summary of the method: (§3)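 L1210 ip implant (1.43×10^6 cells/mL, 0.1 mL) in female CDF1 mice, 11-12 weeks old. Freshly dissolved HPLC-purified drug in 0.85% saline given ip on days 1, 5 and 9; ten mice per dose. Toxicity scored as early death from acute toxicity, with body weights on days 1, 5 and 9 compared against untreated controls.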

Mus musculus [11] = assay: Toxicity in mouse L1210 cells allografted CDF1 mouse assessed as change in body weight between day 1 and day 9 at 2.5 mg/kg, ip dosed on days 1, 5 and 9; format: organism-based; set-up: dose 2.5 mg/kg, route intraperitoneal; conditions: in vivo; summary of the method: as §1
Half life in mice = conditions: mouse, in vivo
L1210 [12] = assay: Antitumor activity against mouse L1210 cells allografted in CDF1 mouse assessed as increase in life span at 10 mg/kg, ip relative to control; format: functional; conditions: route intraperitoneal; summary of the method: as §2
Mus musculus [13] = assay: Toxicity in mouse L1210 cells allografted CDF1 mouse assessed as change in body weight between day 1 and day 9 at 20 mg/kg, ip dosed on days 1, 5 and 9; format: organism-based; set-up: dose 20 mg/kg, route intraperitoneal; conditions: in vivo; summary of the method: as §1
L1210 [14] = assay: Antitumor activity against mouse L1210 cells allografted in CDF1 mouse assessed as increase in life span at 5 mg/kg, ip relative to control; format: functional; conditions: route intraperitoneal; summary of the method: as §2
Mus musculus [15] = assay: Toxicity in mouse L1210 cells allografted CDF1 mouse assessed as change in body weight between day 1 and day 5 at 10 mg/kg, ip dosed on days 1 and 5; format: organism-based; set-up: dose 10 mg/kg, route intraperitoneal; conditions: in vivo; summary of the method: as §1
L1210 [16] = assay: Antitumor activity against mouse L1210 cells allografted in CDF1 mouse assessed as increase in life span at 2.5 mg/kg, ip relative to control; format: functional; conditions: route intraperitoneal
Summary of the method: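 Female CDF1 mice, 11-12 weeks old, given 0.1 mL ip of L1210 cells at 1.43×10^6 cells/mL on day 0. Drug purified by preparative HPLC, dissolved in sterile 0.85% saline and injected ip within 15 min, on days 1, 5 and 9. Ten mice per dose, ten untreated controls. % ILS is the increase in mean life span over controls; ≥25% counted as active.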

[17] = Stability of the compound in water assessed as compound remaining at 2.6 mg/ml at 37 degC after 7 hrs by UV-HPLC analysis; format: physicochemical; conditions: read-out: Stability
Mus musculus [18] = assay: Toxicity in mouse L1210 cells allografted CDF1 mouse assessed as change in body weight between day 1 and day 9 at 60 mg/kg, ip dosed on days 1, 5 and 9; format: organism-based; set-up: dose 60 mg/kg, route intraperitoneal; conditions: in vivo; summary of the method: as §1
[19] = Half life in water at 2.6 mg/ml at 37 degC by UV-HPLC analysis; format: physicochemical
[20] = Stability of the compound in water assessed as compound remaining at 2.6 mg/ml at 25 degC after 24 hrs by UV-HPLC analysis; format: physicochemical; conditions: read-out: Stability
Mus musculus [21] = assay: Toxicity in mouse L1210 cells allografted CDF1 mouse assessed as change in body weight between day 1 and day 5 at 60 mg/kg, ip dosed on days 1 and 5; format: organism-based; set-up: dose 60 mg/kg, route intraperitoneal; conditions: in vivo; summary of the method: as §1
[22] = Half life in water at 2.6 mg/ml at 25 degC by UV-HPLC analysis; format: physicochemical
[23] = Stability of the compound in water assessed as compound remaining at 2.6 mg/ml at 37 degC after 4 hrs by UV-HPLC analysis; format: physicochemical; conditions: read-out: Stability
L1210 [24] = assay: Antitumor activity against mouse L1210 cells allografted in CDF1 mouse assessed as increase in life span at 60 mg/kg, ip relative to control; format: functional; conditions: route intraperitoneal; summary of the method: as §2
Mus musculus [25] = assay: Toxicity in mouse L1210 cells allografted CDF1 mouse assessed as mortality at 5 to 60 mg/kg, ip; format: organism-based; set-up: dose 5-60 mg/kg, route intraperitoneal; conditions: in vivo; summary of the method: as §3

| SMILES | Activity (Mus musculus [1]) | Activity (Mus musculus [2]) | Activity (Mus musculus [3]) | ILS at 40 mg/kg (L1210 [4]) | Activity (Mus musculus [6]) | Activity (Mus musculus [7]) | ILS at 20 mg/kg (L1210 [8]) | Activity (Mus musculus [9]) | ILS at 10 mg/kg (L1210 [12]) | Activity (Mus musculus [13]) | ILS at 5 mg/kg (L1210 [14]) | Activity (Mus musculus [15]) | further results |
| --- | --- | --- | --- | --- | --- | --- | --- | --- | --- | --- | --- | --- | --- |
| Nc1ncn([C@@H]2O[C@H](CO)[C@@H](O)[C@H]2O)c(=O)n1 [AZACITIDINE] | -1 g | -2.9 g | -2.3 g | 84% | -4.5 g | -1.6 g | 130% | -6.5 g | 86% | -5.1 g | 63% | -1.8 g | Activity (Mus musculus [5]): -1.5 g; Activity (Mus musculus [10]): Non-toxic; Activity (Mus musculus [11]): -5.7 g; half-life (Half life in mice): < 6 h; ILS at 2.5 mg/kg (L1210 [16]): 33% |
| N=C(NC=O)NC(=O)N[C@@H]1O[C@H](CO)[C@@H](O)[C@H]1O | -1.2 g | -2.6 g | -0.8 g | 85% | -3.4 g | -1.9 g | 56% | -4.7 g | 33% | -3.8 g | 17% | -1.6 g | remaining at 7 h, 2.6 mg/ml [17]: 25%; Activity (Mus musculus [18]): -4.3 g; half-life at 2.6 mg/ml [19]: 2 h; remaining at 24 h, 2.6 mg/ml [20]: 24%; Activity (Mus musculus [21]): -1.9 g; half-life at 2.6 mg/ml [22]: 9 h; remaining at 4 h, 2.6 mg/ml [23]: 31%; ILS at 60 mg/kg (L1210 [24]): 93%; Activity (Mus musculus [25]): Non-toxic |
